# Screening data (PubChem)
# Compounds with a hit are over-represented: about 3.4% of the library has one in this group of screens.
# MC4R ag barr = agonists of human melanocortin 4 receptor (MC4R) beta-arrestin; P32245; U2OS MC4R beta-arrestin complementation, luminescence; percent of melanotan II response, DMSO zero; activation, % at 8.9 µM; 360,000 tested, 0.98% active;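 active = activation above a per-plate cutoff, the mean activation of sample wells on that plate plus 3 SD, cut at about 8% in these data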
# TMEM16A inh = mouse TMEM16A channel inhibition, primary screen. Q8BHY3. HEK293 TMEM16A/YFP iodide influx fluorescence, ionomycin. normalized B-score (activity score, 25-100; higher = stronger inhibition) at 10 µM. 310,000 tested, 1.2% active;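 active = ratio plate-corrected score three or more library SD toward inhibition, starting fluorescence score within five deviations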;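 note: score derived from kinetic fluorescence span divided by baseline fluorescence per well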
# m5-HT2A agonist = agonists of mouse serotonin 5-HT2A receptor (HTR2A). AID 624169. 360,000 tested, 0.66% active. activation, % at 7.6 µM. P35363. CHO-K1 mHTR2A beta-arrestin complementation, luminescence; percent of 30 µM serotonin response;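 active = activation above a run cutoff, the mean activation of all tested compounds plus 3 SD, cut at about 14% in these data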
# Target sequence (P35363 whole entry, looked up): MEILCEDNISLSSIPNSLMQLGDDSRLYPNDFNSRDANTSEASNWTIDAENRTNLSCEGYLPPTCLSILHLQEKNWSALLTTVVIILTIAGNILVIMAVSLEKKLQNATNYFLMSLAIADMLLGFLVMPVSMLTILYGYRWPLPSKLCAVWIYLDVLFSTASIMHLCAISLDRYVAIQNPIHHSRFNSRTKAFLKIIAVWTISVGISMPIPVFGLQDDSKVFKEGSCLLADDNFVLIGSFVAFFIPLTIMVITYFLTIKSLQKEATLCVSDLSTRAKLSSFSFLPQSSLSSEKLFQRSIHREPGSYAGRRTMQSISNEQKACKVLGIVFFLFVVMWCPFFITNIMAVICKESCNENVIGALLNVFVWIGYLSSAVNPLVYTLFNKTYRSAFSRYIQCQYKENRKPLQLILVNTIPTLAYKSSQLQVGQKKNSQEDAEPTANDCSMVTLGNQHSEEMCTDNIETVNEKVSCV
# MC4R antag cAMP = antagonists of human melanocortin 4 receptor (MC4R). P32245. MC4R-expressing cells, MTII-stimulated cAMP, LANCE TR-FRET. inhibition, % at 6.5 µM. 360,000 tested, 0.48% active. AID 540295;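 active = inhibition above its plate's cutoff, the mean of tested wells on that plate plus 3 SD, cut at about 29% in these data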
#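 Assay system: U2OS cells stably expressing human melanocortin 4 receptor (MC4R) / Dosing: 6.5 µM / Timing: compound 30 min, challenge 1 h, detection 1 h / Measured by: Eu-cAMP/anti-cAMP TR-FRET, emission 671 nm / Replicates: singlicate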
# ANO1 activ = mouse TMEM16A channel activation, primary screen; B-score at 10 µM; 340,000 tested, 0.3% active; HEK293 TMEM16A/YFP-H148Q/I152L, iodide quench fluorescence; hits give low values; Q8BHY3;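 active = fluorescence-ratio B-score plate-corrected deviation score at least 3 library SD below zero, with starting fluorescence score within 5 deviations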;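 note: channel opened by trigger with iodide after compound preincubation; score built on the fluorescence ratio of max minus min over baseline; more negative score means more quench and so TMEM16A activation or potentiation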
# beta cell repl = MIN6 beta-cell proliferation induction; 330,000 tested, 0.29% active; AID 2380; proliferation, % at 10 µM; MIN6 cells proliferation, ATPlite luminescence, 48 h; cells starved in 0.2% serum; 100% = growth in 10% serum;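 active = compounds whose signal lies at least 3.5 SD above the mean of all wells on their plate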
# OPRM1 ag = activates human mu opioid receptor in HTR2A counterscreen; shares compounds with m5-HT2A agonist; U2OS OPRM1 beta-arrestin PathHunter, luminescence; DMSO 0%, DAMGO 9.3 µM 100%; 2,300 tested, 5.3% active; activation, % at 9.3 µM;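 active = mean activation above the mean of DMSO-only wells plus 3 SD, cut at about 0.5% in these data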
# m5-HT2A ag conf = mouse HTR2A agonism confirmed | shares compounds with m5-HT2A agonist | CHO-K1 PathHunter beta-arrestin recruitment, luminescence; DMSO 0%, 30 µM serotonin 100% | activation, % at 7.6 µM | 2,300 tested, 19% active;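 active = mean activation across triplicates above the hit threshold derived in the original primary screen, cut at about 15% in these data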
# A number is an active result; 0 = inactive; - = no result shown.
SMILES,MC4R ag barr,TMEM16A inh,m5-HT2A agonist,MC4R antag cAMP,ANO1 activ,beta cell repl,others
c1ccc(CCn2cccc2)nc1,0,-,0,0,0,-,
COc1ncnc2c1ncn2CCCNCC(c1ccccc1)c1ccccc1,0,-,0,0,-,-,
COCCN=c1scc(-c2ccco2)n1/N=C/c1ccc(O)c(O)c1O,0,0,28.3,0,0,0,OPRM1 ag=0;m5-HT2A ag conf=71.5
CCC[C@H]1CN(c2ccccc2)C(=O)[C@@H]1CC(=O)NC,0,-,0,0,-,-,
Cc1ccc(C(=O)NCC(=O)OCC(=O)Nc2cc(S(=O)(=O)N3CCOCC3)ccc2C)cc1,0,0,0,0,0,0,
